The values below come from ChEMBL document CHEMBL4699650, “SAR Investigation and Discovery of Water-Soluble 1-Methyl-1,4-dihydroindeno[1,2-c]pyrazoles as Potent Tubulin Polymerization Inhibitors” (J Med Chem, 2020).

In assay [1] the test system is HepG2. Briefly: Antiproliferation activity against human HepG2 cells assessed as cell growth inhibition measured after 72 hrs by MTT assay. The format is functional. The method, boiled down:
(§1)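 Cells grown in RPMI-1640 with 10% FBS at 37 °C, 5% CO2, seeded at 4−7 × 10³ cells/well and left to adhere overnight. Exposed to a range of concentrations for 72 h, then MTT (2.5 mg/mL stock) added for 4 h. Formazan dissolved in DMSO and absorbance read at 570 nm. GI50 taken as the concentration giving 50% growth inhibition, reported as mean ± SD of at least three independent experiments.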
On the technique in general: Tetrazolium dyes change colour on reduction, which living cells bring about.

Assay [2] has as its system A549. The experiment in a line: Antiproliferation activity against human A549 cells assessed as cell growth inhibition measured after 72 hrs by MTT assay. The format is functional. Summed up:
as §1

Assay [3] in a line: Inhibition of porcine brain tubulin polymerization measured every 60 sec for 60 mins in presence of GTP by fluorescence assay. Set-up: species or system Sus scrofa. The method, boiled down:
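Fluorescence kit assay using 2 mg/mL porcine brain tubulin with 2 mM MgCl₂, 0.5 mM EGTA, 1 mM GTP and 15% glycerol. Compound at various concentrations preincubated 1 min at 37 °C before adding the tubulin mix. Read at ex 355/em 460 nm every 60 s for 60 min. IC50 is the concentration giving 50% inhibition at 60 min; mean ± SD of ≥3 independent experiments.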

In assay [4] the test system is HCT-116. Briefly: Antiproliferation activity against human HCT116 cells assessed as cell growth inhibition measured after 72 hrs by MTT assay. The format is functional. Summed up:
as §1

On to `CCOc1cc2c(cc1OCCCN)-c1c(c(Nc3cccc(C(=O)CC)c3)nn1C)C2`, for which the concentration for 50% growth inhibition (GI50) was found to be 2.1 nM in assay [1], 7.6 nM in assay [2] and 4 nM in assay [4]. In addition, in assay [3], the IC50 was determined as 3100 nM.

On to `CCOc1cccc(Nc2nn(C)c3c2Cc2cc(O)c(OCC(N)=O)cc2-3)c1`, for which the GI50 in assay [1] worked out at 5330 nM; in assay [2], 15200 nM; in assay [4], 4660 nM. For the same compound, the IC50 in assay [3] was over 20000 nM.

On to `CCOc1cc2c(cc1OCCCO)-c1c(c(Nc3cccc(C#N)c3)nn1C)C2`, for which the GI50 turned out to be 42.9 nM in assay [1], 176 nM in assay [2] and 151 nM in assay [4]. Further, the 50% inhibitory concentration (IC50) in assay [3] is 9100 nM.

In the case of `CCOC(=O)c1cccc(Nc2nn(C)c3c2Cc2cc(OCC)c(OCCCO)cc2-3)c1`, the figures for the concentration for 50% growth inhibition (GI50) in assay [1], in assay [2] and in assay [4] were 3.3 nM, 5.3 nM and 7.7 nM, respectively. Further, in assay [3], the half-maximal inhibitory concentration (IC50) amounted to 3500 nM.

For the compound `CCOc1cc2c(cc1OCCCO)-c1c(c(Nc3cccc(C(=O)O)c3)nn1C)C2`, the GI50 in assay [1] is over 20000 nM; in assay [2] it was 18300 nM; in assay [4] it was 5380 nM. In assay [3], the 50% inhibitory concentration (IC50) is over 20000 nM.

Consider `CCOc1cc2c(cc1OCC(N)=O)-c1c(c(Nc3cccc(C(=O)OC)c3)nn1C)C2`, for which the concentration for 50% growth inhibition (GI50) worked out at 4.3 nM in assay [1], 3 nM in assay [2] and 9.7 nM in assay [4]. In addition, the IC50 in assay [3] was determined as 4500 nM.

As for `CCOc1cccc(Nc2nn(C)c3c2Cc2cc(OCC)c(OCCCNC(C)=O)cc2-3)c1`, the GI50 was determined as 364 nM in assay [1], 935 nM in assay [2] and 197 nM in assay [4]. In addition, the concentration for half-maximal inhibition (IC50) in assay [3] was over 20000 nM.

With `CCCCOc1cc2c(cc1OCC(N)=O)-c1c(c(Nc3cccc(OCC)c3)nn1C)C2`, the GI50 in assay [1] was determined as 2760 nM; in assay [2], 19900 nM; in assay [4] it was 4770 nM. In addition, in assay [3], the IC50 is over 20000 nM.

Take `CCOc1cccc(Nc2nn(C)c3c2Cc2cc(OCC)c(OCCCO)cc2-3)c1`: the GI50 is 15.7 nM in assay [1], 94.4 nM in assay [2] and 10.4 nM in assay [4]. In addition, the IC50 in assay [3] came to 5800 nM.

Consider `CCCOc1cc2c(cc1OCC(N)=O)-c1c(c(Nc3cccc(OCC)c3)nn1C)C2`, for which the results for the GI50 in assay [1], in assay [2] and in assay [4] were 55.6 nM, 426 nM and 230 nM, respectively. For the same compound, the IC50 in assay [3] came out at 11000 nM.

With `CCOc1cccc(Nc2nn(C)c3c2Cc2cc(OCC)c(OCC(N)=O)cc2-3)n1`, the GI50 in assay [1] was determined as 17.1 nM; in assay [2], 62.5 nM; in assay [4], 19 nM. Also, the IC50 in assay [3] is 4100 nM.

With `CCOc1cccc(Nc2nn(C)c3c2Cc2cc(OCc4ccc(OC)cc4)c(OCC(N)=O)cc2-3)c1`, the concentration for 50% growth inhibition (GI50) in assay [1] is 3070 nM; in assay [2], 3080 nM; in assay [4] it was 16600 nM. Besides, the 50% inhibitory concentration (IC50) in assay [3] is over 20000 nM.

Consider `CCOc1cccc(Nc2nn(C)c3c2Cc2cc(OCC)c(OCC(=O)O)cc2-3)c1`, for which the figures for the concentration for 50% growth inhibition (GI50) in assay [1], in assay [2] and in assay [4] were 1640 nM, 8660 nM and 1270 nM, respectively. For the same compound, the concentration for half-maximal inhibition (IC50) in assay [3] was over 20000 nM.

Turning to `CCOc1cc2c(cc1OCCCO)-c1c(c(Nc3cccc(C(=O)CC)c3)nn1C)C2`, the GI50 in assay [1] is 13.6 nM; in assay [2] it was 38.2 nM; in assay [4], 24.5 nM. For the same compound, the IC50 in assay [3] amounted to 5300 nM.

Regarding `CCOc1cc2c(cc1OCCCO)-c1c(c(Nc3cccc(C(=O)OC(C)C)c3)nn1C)C2`, the 50% growth inhibitory concentration (GI50) in assay [1] was found to be 36.7 nM; in assay [2], 164 nM; in assay [4], 103 nM. Also, in assay [3], the IC50 was found to be 7700 nM.

`CCOC(=O)c1cccc(Nc2nn(C)c3c2Cc2cc(OCC)c(OCC(N)=O)cc2-3)c1`: the GI50 in assay [1] came out at 3.4 nM; in assay [2], 12 nM; in assay [4], 4.5 nM. In assay [3], the IC50 was 3900 nM.

Take `CCOc1cccc(Nc2nn(C)c3c2Cc2cc(OCC)c(OCCCO)cc2-3)n1`: the 50% growth inhibitory concentration (GI50) in assay [1] was 15.5 nM; in assay [2], 72 nM; in assay [4], 27.1 nM. The IC50 in assay [3] came to 5000 nM.

As to `CCOc1cc2c(cc1OCC(N)=O)-c1c(c(Nc3cccc(C(=O)CC)c3)nn1C)C2`, the GI50 is 9.2 nM in assay [1], 21.4 nM in assay [2] and 27 nM in assay [4]. Further, the IC50 in assay [3] is 4100 nM.

For `CCOc1cccc(Nc2nn(C)c3c2Cc2cc(OC)c(OCC(N)=O)cc2-3)c1`, the GI50 came to 15 nM in assay [1], 19.6 nM in assay [2] and 26.5 nM in assay [4]. In addition, the concentration for half-maximal inhibition (IC50) in assay [3] was determined as 13400 nM.

With `CCCOc1cc2c(cc1OCC)Cc1c(Nc3cccc(OCC)c3)nn(C)c1-2`, the concentration for 50% growth inhibition (GI50) in assay [1] was found to be 397 nM; in assay [2], 512 nM; in assay [4], 129 nM. The IC50 in assay [3] turned out to be 14600 nM.

Regarding `CCOc1cc2c(cc1OCC(=O)NC)-c1c(c(Nc3cccc(C(=O)OC)c3)nn1C)C2`, the 50% growth inhibitory concentration (GI50) was 10.2 nM in assay [1], 78.1 nM in assay [2] and 37.1 nM in assay [4]. In addition, in assay [3], the half-inhibitory concentration (IC50) was 6300 nM.

Take `CCOc1cc2c(cc1OCCCO)-c1c(c(Nc3cccc(C(=O)OC)c3)nn1C)C2`: the 50% growth inhibitory concentration (GI50) in assay [1] turned out to be 7.1 nM; in assay [2] it was 8.1 nM; in assay [4], 12.3 nM. Moreover, the IC50 in assay [3] is 5900 nM.

`CCNc1cccc(Nc2nn(C)c3c2Cc2cc(OCC)c(OCC(N)=O)cc2-3)c1`: the GI50 turned out to be 107 nM in assay [1], 356 nM in assay [2] and 432 nM in assay [4]. Moreover, the concentration for half-maximal inhibition (IC50) in assay [3] amounted to 10800 nM.

With `CCOc1ccc(Nc2nn(C)c3c2Cc2cc(OCC)c(OCC(N)=O)cc2-3)cc1`, the figures for the GI50 in assay [1], in assay [2] and in assay [4] were 1910 nM, 15000 nM and 4310 nM, respectively. For the same compound, the IC50 in assay [3] was over 20000 nM.

For the compound `CCOc1cc2c(cc1OCC(N)=O)-c1c(c(Nc3cccc(C(=O)NC)c3)nn1C)C2`, the GI50 in assay [1] is 642 nM; in assay [2], 13100 nM; in assay [4], 2100 nM. Further, the IC50 in assay [3] was over 20000 nM.

For `CCOc1cc2c(cc1OCCCN)-c1c(c(Nc3cccc(C#N)c3)nn1C)C2`, the concentration for 50% growth inhibition (GI50) came out at 3.8 nM in assay [1], 20.8 nM in assay [2] and 6.4 nM in assay [4]. Also, the IC50 in assay [3] amounted to 5700 nM.

Consider `CCOc1cc2c(cc1OCC(N)=O)-c1c(c(Nc3cccc(C(=O)OC(C)C)c3)nn1C)C2`, for which the values for the GI50 in assay [1], in assay [2] and in assay [4] were 25.3 nM, 121 nM and 36.4 nM, respectively. For the same compound, in assay [3], the IC50 was 8000 nM.

Take `CCOc1cc2c(cc1OCCCO)-c1c(c(Nc3cccc(C(=O)NC)c3)nn1C)C2`: the GI50 in assay [1] was found to be 2350 nM; in assay [2] it was 1340 nM; in assay [4], 1480 nM. The IC50 in assay [3] was over 20000 nM.

Regarding `CCCOc1cc2c(cc1OCC(N)=O)Cc1c(Nc3cccc(OCC)c3)nn(C)c1-2`, the GI50 in assay [1] was 1960 nM; in assay [2] it was 25400 nM; in assay [4], 1140 nM. The IC50 in assay [3] is over 20000 nM.

For the compound `CCOc1cc2c(cc1OCC(N)=O)-c1c(c(Nc3cccc(C#N)c3)nn1C)C2`, the GI50 in assay [1] worked out at 66.9 nM; in assay [2], 166 nM; in assay [4], 361 nM. In assay [3], the IC50 is 9900 nM.

For `CCOc1cc2c(cc1OCC(=O)NC)-c1c(c(Nc3cccc(C#N)c3)nn1C)C2`, the concentration for 50% growth inhibition (GI50) came to 97.3 nM in assay [1], 2040 nM in assay [2] and 819 nM in assay [4]. Also, the IC50 in assay [3] was over 20000 nM.

One may read the GI50 as the concentration at which growth is held to half of that of the control. The term IC50 denotes the point on the concentration scale where inhibition reaches its midpoint.
